Experimental data taken from article PMC9086222 (RSC Advances, 2018).
Where two headings read alike, the source gives them in different places.

Legend:
[1] = system: Caco-2 cell monolayers; assay: Dioxin transport and cellular association in static Transwell model; format: in vitro ADME, human; conditions: 24 h; for Mass balance (sum of AP, BL compartments and cellular fraction): Transwell, 0.2 ng/mL mixture, n = 3
Summary of the method: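 Caco-2 seeded at 40 000 cells per cm2 on 12-well polyester Transwell inserts (0.4 μm pores, 1.12 cm2) in DMEM+, with medium changed every other day for 21 days. Apical side received DMEM+ with 0.2 ng mL−1 dioxin mixture (1% DMSO); basolateral side received plain DMEM+; exposure 24 h. Both compartments' medium, hexane rinses and trypsinised, freeze–thaw-lysed cells were analysed by GC-HRMS.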

[2] = system: Caco-2 cell monolayers; assay: Dioxin transport and cellular association in dynamic gut-on-a-chip model; format: in vitro ADME, human; conditions: 24 h; for Mass balance (sum of AP, BL compartments and cellular fraction): Chip, 0.2 ng/mL each congener, n = 3
Summary of the method: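 Caco-2 seeded at 75 000 cells per cm2 on a porous polyester membrane clamped between glass slides. Cells attached 72 h without flow, then both sides were perfused 7 days at 25 μL h−1 with 10 mM-bicarbonate DMEM+ at 37 °C. Apical medium then carried 17 congeners (0.2 ng mL−1 each, 1% DMSO) for 24 h. Compartment eluents, hexane rinses and trypsinised, freeze–thaw-lysed cells were analysed by GC-HRMS.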

[3] = predicted; octanol/water; cited from earlier work
[4] = cited from earlier work
[5] = system: Caco-2 cell monolayer; conditions: 24 h; 2.5 nM 2,3,7,8-TCDD; cited from earlier work
[6] = system: Caco-2 cells; conditions: 90 minutes exposure to 3.4 × 10^−2 μCi mL^−1 U-14C-TCDD; cited from earlier work
[7] = static model (Transwell), 0.2 ng/mL
[8] = dynamic model (chip), 0.2 ng/mL

Compound	Mass balance (sum of AP, BL compartments and cellular fraction) [1]	Mass balance (sum of AP, BL compartments and cellular fraction) [2]	log P [3]	further results
Clc1cc2oc3c(Cl)c(Cl)c(Cl)c(Cl)c3c2c(Cl)c1Cl [1,2,3,4,7,8,9-HpCDF]	83 ± 2%	97 ± 7%	–	–
Clc1cc2c(c(Cl)c1Cl)Oc1c(Cl)c(Cl)c(Cl)c(Cl)c1O2 [1,2,3,4,6,7,8-HpCDD]	83 ± 2%	97 ± 7%	–	–
Clc1cc2c(oc3c(Cl)c(Cl)c(Cl)c(Cl)c32)c(Cl)c1Cl [1,2,3,4,6,7,8-HpCDF]	93 ± 1%	97 ± 5%	7.9	–
Clc1ccc(Cl)c(-c2cc(Cl)ccc2Cl)c1 [PCB#52]	–	–	–	log P [4]: > 5
Clc1cc2c(oc3c(Cl)c(Cl)c(Cl)cc32)c(Cl)c1Cl [2,3,4,6,7,8-HxCDF]	87 ± 2%	97 ± 7%	7.1	–
Clc1cc2c(oc3cc(Cl)c(Cl)c(Cl)c32)c(Cl)c1Cl [1,2,3,6,7,8-HxCDF]	93 ± 1%	94 ± 5%	6.9	–
Clc1cc2oc3c(Cl)c(Cl)c(Cl)c(Cl)c3c2cc1Cl [1,2,3,4,7,8-HxCDF]	85 ± 2%	97 ± 7%	6.9	–
Clc1cc(Cl)c(-c2cc(Cl)c(Cl)cc2Cl)cc1Cl [#153]	–	–	–	log P [4]: > 5
Clc1cc2c(c(Cl)c1Cl)Oc1c(cc(Cl)c(Cl)c1Cl)O2 [1,2,3,7,8,9-HxCDD]	93 ± 1%	93 ± 5%	7.4	Relative amount in the cellular fraction (of total exposure) [1, 7]: 22.5%; Relative amount in the cellular fraction (of total exposure) [2, 8]: 33%
Clc1cc(Cl)c(-c2cc(Cl)c(Cl)c(Cl)c2Cl)cc1Cl [#180]	–	–	–	log P [4]: > 5
Clc1cc2c(cc1Cl)Oc1cc(Cl)c(Cl)cc1O2 [2,3,7,8-TCDD, 2,3,7,8-tetrachlorodibenzo-p-dioxin]	81 ± 2%	85 ± 5%	–	Relative amount in the cellular fraction (of total exposure) [1, 7]: approximately 39%; Transport across the monolayer (basal side compared to total exposed amount) [1, 7]: 3%; Transported across the Caco-2 cell monolayer [5]: 15%; Apical concentration transported to the basal compartment [6]: less than 1.5%; Steady-state cellular association [6]: approximately 13%; Relative amount in the cellular fraction (of total exposure) [2, 8]: ~56%; Transport across the monolayer (basal side compared to total exposed amount) [2, 8]: 3%
Clc1ccc(-c2cc(Cl)c(Cl)cc2Cl)cc1Cl [#118]	–	–	–	log P [4]: > 5
Clc1cc2c(c(Cl)c1Cl)Oc1cc(Cl)c(Cl)c(Cl)c1O2 [1,2,3,6,7,8-HxCDD]	92 ± 1%	92 ± 5%	7.4	–
Clc1cc2oc3cc(Cl)c(Cl)c(Cl)c3c2c(Cl)c1Cl [1,2,3,7,8,9-HxCDF]	84 ± 2%	91 ± 6%	7.4	–
